# Screens as filed in PubChem.
# Sampled rows, rich in hits. Any-hit rate of the full collection: about 1.4%.
# CAL PDZ FP-1: inhibitors of human CAL PDZ peptide binding. Q9HD26. purified CAL PDZ, TMR-peptide fluorescence polarization, 1 h. inhibition, % at 20 µM. 0.02% of 330,000 active;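 active means highest replicate inhibition of at least 40%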;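 further: plate controls were DMSO neutral control wells for no effect and unlabeled competitor peptide control wells for full effect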
#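 Material: tagged CAL PDZ protein CerCALP, purified; buffer or medium: sodium phosphate/NaCl buffer pH 7.4 with TCEP, IgG, Thesit; also added: fluorescent TMR peptide probe; schedule: 1 h incubation at room temperature before polarization reading; technique: fluorescence polarization from S- and P-plane intensities, G-factor corrected; control set: unlabelled peptide and DMSO controls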
# ARNT-TACC3 inh: ARNT/TACC3 interaction disruption. 0.66% of 390,000 active. inhibition, % at 9.99 µM. Q9Y6A5. AlphaScreen His-ARNT PAS-B/GST-TACC3 binding, luminescence; TACC3 fragment carries E629A point mutation;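 active means mean inhibition of replicates at least 50% and at least half of replicates each reaching 50%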;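 further: 0% = complete ARNT plus TACC3 wells and 100% = ARNT alone without TACC3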
# DYRK1A inh: inhibitors of rat Dyrk1A kinase | 0.43% of 310,000 active | Q63470 | ADP-Glo luminescence, NFATc1 peptide | inhibition, % at 12.5 µM; in the data active means inhibition above about 50%;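 further: plate controls were vehicle with enzyme for no effect and no enzyme for full effect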
# CAL PDZ FP-2: inhibitors of human CAL PDZ peptide binding; 0.92% of 300,000 active; purified CAL PDZ, TMR-peptide fluorescence polarization, 1 h; inhibition, % at 24.9 µM;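 active means mean inhibition of at least 30% with at least half of replicates also reaching 30%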;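 further: 0% = DMSO neutral control and 100% = excess unlabeled competitor peptide PRC23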
# Numbers without * were called inactive; / = no result shown; + = active, no number.
SMILES,CAL PDZ FP-1,ARNT-TACC3 inh,DYRK1A inh,CAL PDZ FP-2
CCOc1ccc(NS(=O)(=O)c2ccc(NC(=O)c3ccccn3)cc2)cc1,-1,21,10,/
CO[C@@H]1CN(C)C(=O)c2cc(NS(=O)(=O)c3cccc(C)c3)ccc2OC[C@@H](C)NC[C@H]1C,/,13*,/,/
CC(C)S(=O)(=O)c1cnc(-c2ccccn2)nc1N,-1,74*,-3,-2
Cc1cccc(C(=O)NCC(=O)NC(C)CCc2ccccc2)c1 (configuration not stated),0,-1,1,32*
COc1ccc(CCn2c(=S)[nH]c3ccc(N4CCOCC4)cc3c2=O)cc1OC,20,0,3,128*
C[C@@H]1CCCCO[C@H](CN(C)Cc2ccncc2)[C@@H](C)CN([C@H](C)CO)C(=O)c2cc(NC(=O)CCC(F)(F)F)ccc2O1,/,0,/,/
Oc1c(N=Nc2ccccn2)ccc2ccccc12,0,64*,-2,-2
CN(C)CCCn1c2c(c(SCC(=O)Nc3cccc4ccccc34)nc1=O)CCCC2,-3,/,-4,49*
C[C@H](O)C#Cc1cnc2c(c1)C(=O)N([C@@H](C)CO)C[C@H](C)[C@H](CN(C)C(=O)CC1CC1)O2,/,-9,/,/
C[C@@H]1CN([C@@H](C)CO)S(=O)(=O)c2ccc(C3=CCCC3)cc2O[C@@H]1CN(C)C(=O)c1ccccc1,/,-5,/,/
CCCCn1c(N)c(N(CCC(C)C)C(=O)CSc2nncn2-c2ccccc2)c(=O)[nH]c1=O,-1,/,/,48*
C=CC(C)n1c(Br)nc2c1c(=O)[nH]c(=O)n2C (configuration not stated),/,/,5,-4
C[C@H]1CCCCO[C@@H](CN(C)Cc2ccncc2)[C@@H](C)CN([C@@H](C)CO)C(=O)c2cc(NS(=O)(=O)c3ccccc3)ccc2O1,/,-27,/,/
COc1ccc2c(n1)Sc1nc3ccccc3nc1N2,-2,8.9*,-7,-1
CC(=O)Nc1ccc(-c2cc(NC(C)=O)n(-c3ccccc3)n2)cc1,-2,-1,-1,75*
C[C@@H]1CN([C@H](C)CO)C(=O)Cc2cc(NS(C)(=O)=O)ccc2O[C@H]1CN(C)S(=O)(=O)c1cccs1,/,-12,/,/
C[C@@H]1CCCCO[C@H](CN(C)C(=O)C2CCCCC2)[C@H](C)CN([C@@H](C)CO)C(=O)c2cc(NC(=O)CCCN(C)C)ccc2O1,/,0,/,/
O=C(COC(=O)c1ccccn1)Nc1ccc2c(c1)OCCO2,-1,14,-4,56*
COc1ccc(/C=C(\NC(=O)c2ccc(C)cc2)C(=O)NCCCn2ccnc2)cc1OC,-1,54*,-4,-3
C=CCNC(=O)C(=O)NCC1CCCN1CC (configuration not stated),-1,1,-4,-4
COc1ccc(/C=C2/SC(=S)N(CCCC(=O)Nc3ccc(O)cc3)C2=O)cc1,0,2,3,46*
COc1ccccc1S(=O)(=O)N1CC[C@@H]2[C@@H](CO)N(C)c3ccc(-c4ccccc4)cc3[C@@H]21,/,-5,/,/
C[C@@H]1CN([C@H](C)CO)C(=O)c2cc(C#CC3CC3)cnc2O[C@H]1CN(C)C(=O)Cc1ccccn1,/,-5,/,/
O=C(c1cc2ccccc2cc1O)N1CCN(c2ccccn2)CC1,-3,1,5,1
CCc1ccc2[nH]c(=O)c(C3C(C#N)=C(N)Oc4c3ccc3cccnc43)cc2c1 (configuration not stated),-3,48*,-8,-7
SMILES,CAL PDZ FP-1,ARNT-TACC3 inh,DYRK1A inh,CAL PDZ FP-2
COc1ccc(C2=Nn3c(nnc3-c3ccccc3OC)SC2)cc1OC,-5,18,-2,-9
CCOc1cc2c(C#N)c(N3CCNCC3)nc(N)c2c(N)n1,0,9,3,70*
CN1C(=O)c2cc(NC(=O)c3ccccc3F)ccc2OC[C@H]2O[C@@H](CC(=O)NCc3ccc4c(c3)OCO4)CC[C@H]21,/,-2,/,/
CC(C)(C)C(=O)Nc1nc(-c2ccc3c(c2)OCO3)cs1,0,2,17,-5
Cn1c(CC(=O)Nc2ccccc2F)nnc1SCC(=O)Nc1nncs1,-2,/,-6,-3
COc1ccc(CN(C(=O)c2ccco2)c2ccc(C)c(C)c2)cc1,0,5,-2,31*
COc1ccc(-c2ccc3c(c2)O[C@@H](CN(C)C(C)=O)[C@@H](C)CN([C@@H](C)CO)S3(=O)=O)cc1,/,-3,/,/
CC(C)C(C(=O)Nc1ncn[nH]1)N1C(=O)c2ccccc2C1=O (configuration not stated),0,36*,-4,1
COc1ccc(CCNS(=O)(=O)c2ccc(-n3cnnn3)cc2)cc1OC,-1,-3,2,+
CCCCn1c(N)c(N(CCOC)C(=O)c2cnccn2)c(=O)[nH]c1=O,0,/,-5,0
C=CCc1c(C)nc(C)nc1N/N=C/c1ccc([N+](=O)[O-])cc1,/,3,-5,8
